Source: ChEMBL document CHEMBL4814060, “Design, synthesis and biological evaluation of novel pleuromutilin derivatives as potent anti-MRSA agents targeting the 50S ribosome” (Bioorg Med Chem, 2021)
In brackets after ≈: the same amount, converted by molar mass.

Legend:
Staphylococcus aureus [1] = assay: Antibacterial activity against Staphylococcus aureus 144 assessed as inhibition of visible growth incubated for 24 hrs by CLSI protocol based broth microdilution method; assay type: functional
Staphylococcus aureus [2] = assay: Antibacterial activity against Staphylococcus aureus ATCC 29213 assessed as inhibition of visible growth incubated for 24 hrs by CLSI protocol based broth microdilution method; assay type: functional
Staphylococcus aureus [3] = assay: Antibacterial activity against Staphylococcus aureus AD3 assessed as inhibition of visible growth incubated for 24 hrs by CLSI protocol based broth microdilution method; assay type: functional
Staphylococcus aureus [4] = assay: Antibacterial activity against methicillin-resistant Staphylococcus aureus ATCC 43300 assessed as inhibition of visible growth incubated for 24 hrs by CLSI protocol based broth microdilution method; assay type: functional
Staphylococcus aureus [5] = assay: In vivo antibacterial activity against methicillin-resistant Staphylococcus aureus ATCC 43300 infected in ICR/Swiss mouse model of neutropenic thigh infection assessed as reduction in bacterial growth at 20 mg/kg, iv administered 2 hrs after infection and tissue collected after 24 hrs and measured after 24 hrs […]; assay type: functional
Procedure, shortened: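 Female ICR/Swiss mice, 6 weeks old, were made neutropenic with ip cyclophosphamide (150 mg/kg at day −4, 100 mg/kg at day −1). Each thigh received about 10^7 CFU/mL MRSA in 0.1 mL. At 2 h, mice got a single iv dose of 20 mg/kg or saline, with 3 mice (6 thighs) per group. At 24 h, thighs were homogenized in iced saline, diluted and plated on MH agar, and CFU counted after 24 h at 37 °C.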

Cytochrome P450 3A4 = Cytochrome P450 3A4 (Homo sapiens, UniProt P08684); assay: Inhibition of CYP3A4 in human liver microsomes using testosterone as substrate incubated for 5 mins followed by NADPH addition and measured after 5 mins by LC/MS/MS analysis
Sequence of Cytochrome P450 3A4 (P08684 whole entry): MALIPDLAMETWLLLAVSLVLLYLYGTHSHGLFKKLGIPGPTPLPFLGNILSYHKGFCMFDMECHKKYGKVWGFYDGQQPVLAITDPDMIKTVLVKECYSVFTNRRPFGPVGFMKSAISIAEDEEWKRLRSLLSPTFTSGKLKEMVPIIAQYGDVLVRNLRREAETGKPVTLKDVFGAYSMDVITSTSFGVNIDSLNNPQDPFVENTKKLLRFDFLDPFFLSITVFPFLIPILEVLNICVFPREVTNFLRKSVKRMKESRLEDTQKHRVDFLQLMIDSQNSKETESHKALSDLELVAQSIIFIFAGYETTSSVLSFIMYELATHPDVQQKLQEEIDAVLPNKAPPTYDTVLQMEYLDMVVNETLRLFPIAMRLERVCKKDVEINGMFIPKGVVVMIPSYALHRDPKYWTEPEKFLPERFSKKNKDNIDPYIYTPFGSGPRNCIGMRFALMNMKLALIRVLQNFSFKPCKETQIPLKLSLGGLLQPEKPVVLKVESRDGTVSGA
Procedure, shortened: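 Final conditions: human liver microsomes 0.2 mg/mL, testosterone 20 μmol/L, 0.1 M Tris pH 7.4, inhibitor at 2.5–80 μM. Plates were preincubated 5 min at 37 °C, then started with NADPH (final 1 mmol/L) and run 5 min. Reaction was stopped with acetonitrile containing loratadine as internal standard, and the supernatant was analysed by LC-MS/MS. IC50 was determined.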

RAW264.7 = assay: Cytotoxicity against mouse RAW264.7 cells assessed as reduction in cell viability at < 40 ug/ml incubated for 16 hrs by MTT assay; conditions: raw264.7, 16 h
[6] = target: T1, Bacterial 70S ribosome (Bacteria) (UniProt P0A7V0+P60723+P0AG67+P0A7R5+P0A7R9+P0A7S3+P0A7S9+P0AG59+P0ADZ4+P0A7T3+P0AG63+P0A7T7+P0A7U3+P0A7U7+P68679+P0A7V3+P0A7V8+P0A7W1+P02358+P02359+P0A7W7+P0A7X3+P0A7J3+P0A7J7+P0AA10+P0ADY3+P02413+P0ADY7+P0AG44+P0C018+P0A7K6+P0A7L0+P0A7L3+P0AG48+P61175+P0ADZ0+P60624+P68919+P0A7L8+P0A7M2+P0A7M6+P60422+P0AG51+P0A7N1+P0A7M9+P0A7N4+P0A7N9+P0A7P5+P0A7Q1+Q2EEQ2+P0A7Q6+P60438+P62399+P0AG55+P0A7K2); assay: Binding affinity to Staphylococcus aureus ATCC 43300 50S ribosome assessed as association constant by SPR analysis; assay type: subcellular
Procedure, shortened: (§1)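 The 50S subunit was purified from ATCC 43300 by sucrose cushion, a 7–30% sucrose gradient and PEG precipitation. Compounds at 100 µM in DMSO were photo-crosslinked onto the chip and printed four times each. Ribosome at 200–3200 nM in PBST (pH 7.4, 0.1% Tween 20) was run at 4 °C: association 600 s, then dissociation 360 s, both at 0.5 µL/s. Surface was regenerated with glycine-HCl pH 2.0.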

Staphylococcus aureus [7] = assay: Bactericidal activity against methicillin-resistant Staphylococcus aureus ATCC 43300 assessed as reduction in bacterial growth at 1 to 32 times of MIC measured upto 24 hrs by time kill assay; assay type: functional, organism-based; conditions: time hrs <=24, TDE = time-dependent effect
Procedure, shortened: (§2)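 MRSA was grown in MH broth at 37 °C for 4.5 h and diluted to 1×10^6 CFU/mL. Compound was added at 1, 2, 4, 8, 16 or 32 × MIC; growth control had 0.9% saline only. Cultures were shaken at 37 °C and sampled at 0, 3, 6, 9 and 24 h. Samples were serially diluted in saline and plated on MH agar, with CFU counted after 24 h at 37 °C. Run in triplicate.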

Staphylococcus aureus [8] = assay: Antibacterial activity against methicillin-resistant Staphylococcus aureus ATCC 43300 assessed as reduction in bacterial growth at 4 times of MIC measured at 3 hrs by time kill assay; assay type: functional; procedure, shortened: as §2
[9] = target: T1, Bacterial 70S ribosome (Bacteria); assay: Binding affinity to Staphylococcus aureus ATCC 43300 50S ribosome assessed as dissociation rate constant by SPR analysis; assay type: subcellular; procedure, shortened: as §1

SMILES	MIC (Staphylococcus aureus [1])	MIC (Staphylococcus aureus [2])	MIC (Staphylococcus aureus [3])	MIC (Staphylococcus aureus [4])	Activity (Staphylococcus aureus [5])	IC50 (Cytochrome P450 3A4)	Activity (RAW264.7)	Ka [6]	Activity (Staphylococcus aureus [7])	Activity (Staphylococcus aureus [8])	Kdiss [9]	log10CFU/ml (Staphylococcus aureus [8])
C=C[C@]1(C)C[C@@H](OC(=O)CSc2nc(N)n(C(=O)c3ccc(F)cc3)n2)[C@]2(C)[C@H](C)CC[C@]3(CCC(=O)[C@H]32)[C@@H](C)[C@@H]1O	1 µg/mL (≈ 1.67 µM)	1 µg/mL (≈ 1.67 µM)	1 µg/mL (≈ 1.67 µM)	0.5 µg/mL (≈ 0.835 µM)								
C=C[C@]1(C)C[C@@H](OC(=O)CSc2nc(N)n(C(=O)c3ccccc3C(F)(F)F)n2)[C@]2(C)[C@H](C)CC[C@]3(CCC(=O)[C@H]32)[C@@H](C)[C@@H]1O	4 µg/mL (≈ 6.17 µM)	4 µg/mL (≈ 6.17 µM)	4 µg/mL (≈ 6.17 µM)	2 µg/mL (≈ 3.08 µM)								
C=C[C@]1(C)C[C@@H](OC(=O)CSc2nc(N)n(C(=O)c3cccc(OC)c3)n2)[C@]2(C)[C@H](C)CC[C@]3(CCC(=O)[C@H]32)[C@@H](C)[C@@H]1O	0.5 µg/mL (≈ 0.819 µM)	0.5 µg/mL (≈ 0.819 µM)	0.5 µg/mL (≈ 0.819 µM)	0.25 µg/mL (≈ 0.409 µM)								
C=C[C@]1(C)C[C@@H](OC(=O)CSc2nc(N)n[nH]2)[C@]2(C)[C@H](C)CC[C@]3(CCC(=O)[C@H]32)[C@@H](C)[C@@H]1O	2 µg/mL (≈ 4.2 µM)	1 µg/mL (≈ 2.1 µM)	1 µg/mL (≈ 2.1 µM)	1 µg/mL (≈ 2.1 µM)								
C=C[C@]1(C)C[C@@H](OC(=O)CSCCN(CC)CC)[C@]2(C)[C@H](C)CC[C@]3(CCC(=O)[C@H]32)[C@@H](C)[C@@H]1O [TIAMULIN]	1 µg/mL (≈ 2.03 µM)	1 µg/mL (≈ 2.03 µM)	1 µg/mL (≈ 2.03 µM)	0.5 µg/mL (≈ 1.01 µM)	0.91 log10CFU/g							
C=C[C@]1(C)C[C@@H](OC(=O)CSc2nc(N)n(C(=O)c3c(F)cccc3Cl)n2)[C@]2(C)[C@H](C)CC[C@]3(CCC(=O)[C@H]32)[C@@H](C)[C@@H]1O	2 µg/mL (≈ 3.16 µM)	2 µg/mL (≈ 3.16 µM)	2 µg/mL (≈ 3.16 µM)	1 µg/mL (≈ 1.58 µM)								
C=C[C@]1(C)C[C@@H](OC(=O)CSc2nc(N)n(C(=O)c3ccc(C)cc3)n2)[C@]2(C)[C@H](C)CC[C@]3(CCC(=O)[C@H]32)[C@@H](C)[C@@H]1O	0.125 µg/mL (≈ 0.21 µM)	0.125 µg/mL (≈ 0.21 µM)	0.125 µg/mL (≈ 0.21 µM)	0.125 µg/mL (≈ 0.21 µM)	1.89 log10CFU/g	3.95 µM	Non-Toxic	4.16 10^2/Ms	Tde	-1.95 log10CFU/ml	2.2 10^-4M	
C=C[C@]1(C)C[C@@H](OC(=O)CSc2nc(N)n(C(=O)c3ccc(OC(F)(F)F)cc3)n2)[C@]2(C)[C@H](C)CC[C@]3(CCC(=O)[C@H]32)[C@@H](C)[C@@H]1O	2 µg/mL (≈ 3.01 µM)	2 µg/mL (≈ 3.01 µM)	1 µg/mL (≈ 1.5 µM)	1 µg/mL (≈ 1.5 µM)								
C=C[C@]1(C)C[C@@H](OC(=O)CSc2nc(N)n(C(=O)c3cccc(Cl)c3)n2)[C@]2(C)[C@H](C)CC[C@]3(CCC(=O)[C@H]32)[C@@H](C)[C@@H]1O	0.5 µg/mL (≈ 0.813 µM)	0.25 µg/mL (≈ 0.406 µM)	0.25 µg/mL (≈ 0.406 µM)	0.25 µg/mL (≈ 0.406 µM)					Tde		4.94 10^-7M	-1.23
C=C[C@]1(C)C[C@@H](OC(=O)CSc2nc(N)n(C(=O)c3ccccc3Cl)n2)[C@]2(C)[C@H](C)CC[C@]3(CCC(=O)[C@H]32)[C@@H](C)[C@@H]1O	1 µg/mL (≈ 1.63 µM)	0.5 µg/mL (≈ 0.813 µM)	0.5 µg/mL (≈ 0.813 µM)	0.5 µg/mL (≈ 0.813 µM)								
C=C[C@]1(C)C[C@@H](OC(=O)CSc2nc(N)n(C(=O)c3ccc(Cl)cc3)n2)[C@]2(C)[C@H](C)CC[C@]3(CCC(=O)[C@H]32)[C@@H](C)[C@@H]1O	1 µg/mL (≈ 1.63 µM)	1 µg/mL (≈ 1.63 µM)	1 µg/mL (≈ 1.63 µM)	0.5 µg/mL (≈ 0.813 µM)								
C=C[C@]1(C)C[C@@H](OC(=O)CSc2nc(N)n(C(=O)c3ccccc3)n2)[C@]2(C)[C@H](C)CC[C@]3(CCC(=O)[C@H]32)[C@@H](C)[C@@H]1O	2 µg/mL (≈ 3.44 µM)	1 µg/mL (≈ 1.72 µM)	1 µg/mL (≈ 1.72 µM)	0.25 µg/mL (≈ 0.43 µM)							2.7 10^-4M	
C=C[C@]1(C)C[C@@H](OC(=O)CSc2nc(N)n(C(=O)c3ccc(OC)cc3)n2)[C@]2(C)[C@H](C)CC[C@]3(CCC(=O)[C@H]32)[C@@H](C)[C@@H]1O	0.5 µg/mL (≈ 0.819 µM)	0.25 µg/mL (≈ 0.409 µM)	0.25 µg/mL (≈ 0.409 µM)	0.25 µg/mL (≈ 0.409 µM)					Tde	-2.42 log10CFU/ml	2.22 10^-7M	
C=C[C@]1(C)C[C@@H](OC(=O)CSc2nc(N)n(C(=O)c3ccc(F)cc3Cl)n2)[C@]2(C)[C@H](C)CC[C@]3(CCC(=O)[C@H]32)[C@@H](C)[C@@H]1O	1 µg/mL (≈ 1.58 µM)	1 µg/mL (≈ 1.58 µM)	0.5 µg/mL (≈ 0.79 µM)	1 µg/mL (≈ 1.58 µM)								
C=C[C@]1(C)C[C@@H](OC(=O)CSc2nc(N)n(C(=O)c3ccccc3OC)n2)[C@]2(C)[C@H](C)CC[C@]3(CCC(=O)[C@H]32)[C@@H](C)[C@@H]1O	1 µg/mL (≈ 1.64 µM)	1 µg/mL (≈ 1.64 µM)	1 µg/mL (≈ 1.64 µM)	1 µg/mL (≈ 1.64 µM)								
C=C[C@]1(C)C[C@@H](OC(=O)CSc2nc(N)n(C(=O)c3cccc(F)c3)n2)[C@]2(C)[C@H](C)CC[C@]3(CCC(=O)[C@H]32)[C@@H](C)[C@@H]1O	1 µg/mL (≈ 1.67 µM)	0.5 µg/mL (≈ 0.835 µM)	0.5 µg/mL (≈ 0.835 µM)	0.25 µg/mL (≈ 0.418 µM)				5.4 10^2/Ms	Tde	-1.26 log10CFU/ml	2.21 10^-5M	
C=C[C@]1(C)C[C@@H](OC(=O)CSc2nc(N)n(C(=O)c3c(F)c(F)c(F)c(F)c3F)n2)[C@]2(C)[C@H](C)CC[C@]3(CCC(=O)[C@H]32)[C@@H](C)[C@@H]1O	2 µg/mL (≈ 2.98 µM)	2 µg/mL (≈ 2.98 µM)	1 µg/mL (≈ 1.49 µM)	1 µg/mL (≈ 1.49 µM)								
C=C[C@]1(C)C[C@@H](OC(=O)CSc2nc(N)n(C(=O)c3cccc(C)c3)n2)[C@]2(C)[C@H](C)CC[C@]3(CCC(=O)[C@H]32)[C@@H](C)[C@@H]1O	0.5 µg/mL (≈ 0.841 µM)	0.5 µg/mL (≈ 0.841 µM)	0.5 µg/mL (≈ 0.841 µM)	0.25 µg/mL (≈ 0.42 µM)							8.79 10^-6M	
C=C[C@]1(C)C[C@@H](OC(=O)CSc2nc(N)n(C(=O)c3cc(Cl)cc(Cl)c3)n2)[C@]2(C)[C@H](C)CC[C@]3(CCC(=O)[C@H]32)[C@@H](C)[C@@H]1O	1 µg/mL (≈ 1.54 µM)	1 µg/mL (≈ 1.54 µM)	0.5 µg/mL (≈ 0.77 µM)	1 µg/mL (≈ 1.54 µM)								
C=C[C@]1(C)C[C@@H](OC(=O)CSc2nc(N)n(C(=O)c3ccccc3C)n2)[C@]2(C)[C@H](C)CC[C@]3(CCC(=O)[C@H]32)[C@@H](C)[C@@H]1O	1 µg/mL (≈ 1.68 µM)	1 µg/mL (≈ 1.68 µM)	1 µg/mL (≈ 1.68 µM)	0.5 µg/mL (≈ 0.841 µM)								
C=C[C@]1(C)C[C@@H](OC(=O)CSc2nc(N)n(C(=O)c3ccccc3F)n2)[C@]2(C)[C@H](C)CC[C@]3(CCC(=O)[C@H]32)[C@@H](C)[C@@H]1O	4 µg/mL (≈ 6.68 µM)	2 µg/mL (≈ 3.34 µM)	2 µg/mL (≈ 3.34 µM)	1 µg/mL (≈ 1.67 µM)								
C=C[C@]1(C)C[C@@H](OC(=O)CSc2nc(N)n(C(=O)c3ccc(C(F)(F)F)cc3)n2)[C@]2(C)[C@H](C)CC[C@]3(CCC(=O)[C@H]32)[C@@H](C)[C@@H]1O	1 µg/mL (≈ 1.54 µM)	1 µg/mL (≈ 1.54 µM)	1 µg/mL (≈ 1.54 µM)	1 µg/mL (≈ 1.54 µM)								
